What was measured:
CCRF-CEM [1] = assay: Activity of creatine kinase from crude human CEM cell extract; type: cell-free
How it was run: (§1)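 CEM cell lysate (NP-40 lysis buffer, desalted on G-50) as enzyme source. Donors: 2 mM ATP for NDPK; 2 mM creatine phosphate for CK; 2 mM phosphoenolpyruvate for PK; for PGK, 1,3-bisphosphoglycerate made in situ by GAPDH. Activity in nmol/min/mg, normalized per unit (1 μmol ADP→ATP/min), then relative to D4TDP.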

CCRF-CEM [2] = assay: Activity of nucleoside diphosphate kinase from crude human CEM cell extract; type: cell-free; how it was run: as §1
CCRF-CEM [3] = assay: Activity of pyruvate kinase from crude human CEM cell extract; type: cell-free; how it was run: as §1
CCRF-CEM [4] = assay: Activity of 3-phosphoglycerate kinase from crude human CEM cell extract; type: cell-free; how it was run: as §1
[5] = target: Nucleoside diphosphate kinase A (Homo sapiens) (UniProt P15531); assay: Activity of human recombinant nm23H1
Chain of Nucleoside diphosphate kinase A (Homo sapiens) (P15531 whole entry): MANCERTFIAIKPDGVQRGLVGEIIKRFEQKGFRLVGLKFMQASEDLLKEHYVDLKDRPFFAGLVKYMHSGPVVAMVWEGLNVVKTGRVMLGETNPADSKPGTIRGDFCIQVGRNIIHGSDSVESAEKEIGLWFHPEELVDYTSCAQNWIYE
How it was run: (§2)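 Recombinant human nm23-H1 and nm23-H2 (cloned from KB) and PGK (cloned from HepG2). Donor was 2 mM ATP for nm23; for PGK, 1,3-bisphosphoglycerate generated by GAPDH. Specific activity (nmol/min/mg) was normalized per unit (1 μmol ADP→ATP/min) and compared with D4TDP. Mean ± SD, n=3.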

[6] = target: Nucleoside diphosphate kinase B (Homo sapiens) (UniProt P22392); assay: Activity of human recombinant nm23H2; how it was run: as §2
Chain of Nucleoside diphosphate kinase B (Homo sapiens) (P22392 whole entry): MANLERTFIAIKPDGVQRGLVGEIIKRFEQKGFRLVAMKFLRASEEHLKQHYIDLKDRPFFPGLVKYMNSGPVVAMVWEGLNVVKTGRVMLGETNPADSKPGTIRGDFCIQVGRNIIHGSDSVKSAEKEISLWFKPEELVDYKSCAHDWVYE

Homo sapiens [7] = species: Homo sapiens; assay: Activity of human recombinant 3-phosphoglycerate kinase assessed as conversion of 1 umol of ADP to ATP per min; how it was run: as §2
CCRF-CEM [8] = assay: Activity of nucleoside diphosphate kinase from crude human CEM cell extract assessed as conversion of 1 umol of ADP to ATP per min; type: cell-free; how it was run: as §1
Homo sapiens [9] = species: Homo sapiens; assay: Activity of human recombinant 3-phosphoglycerate kinase assessed as phosphorylation efficiency relative to 4-ethynyl D4TDP; settings: in the assay text read “relative to D4TDP” for “relative to 4-ethynyl D4TDP”; how it was run: as §2
[10] = target: Nucleoside diphosphate kinase A (Homo sapiens) (UniProt P15531); assay: Activity of human recombinant nm23H1 assessed as phosphorylation efficiency relative to 4-ethynyl D4TDP; settings: in the assay text read “relative to D4TDP” for “relative to 4-ethynyl D4TDP”; how it was run: as §2
CCRF-CEM [11] = assay: Activity of nucleoside diphosphate kinase from crude human CEM cell extract assessed as phosphorylation efficiency relative to D4TDP; type: cell-free; how it was run: as §1
CCRF-CEM [12] = assay: Activity of 3-phosphoglycerate kinase from crude human CEM cell extract assessed as phosphorylation efficiency relative to 4-ethynyl D4TDP; settings: in the assay text read “relative to D4TDP” for “relative to 4-ethynyl D4TDP”; how it was run: as §1
Homo sapiens [13] = species: Homo sapiens; assay: Activity of human recombinant 3-phosphoglycerate kinase; how it was run: as §2
[14] = target: Nucleoside diphosphate kinase B (Homo sapiens) (UniProt P22392); assay: Activity of human recombinant nm23H2 assessed as conversion of 1 umol of ADP to ATP per min; how it was run: as §2
CCRF-CEM [15] = assay: Activity of 3-phosphoglycerate kinase from crude human CEM cell extract assessed as conversion of 1 umol of ADP to ATP per min; type: cell-free; how it was run: as §1
[16] = target: Nucleoside diphosphate kinase B (Homo sapiens) (UniProt P22392); assay: Activity of human recombinant nm23H2 assessed as phosphorylation efficiency relative to 4-ethynyl D4TDP; settings: in the assay text read “relative to D4TDP” for “relative to 4-ethynyl D4TDP”; how it was run: as §2
[17] = target: Nucleoside diphosphate kinase A (Homo sapiens) (UniProt P15531); assay: Activity of human recombinant nm23H1 assessed as conversion of 1 umol of ADP to ATP per min; how it was run: as §2
[18] = target: T1, Thymidylate kinase (Homo sapiens) (UniProt P23919); assay: Ratio of Kcat to Km of human recombinant TMPK relative to D4TMP
T1 sequence (whole entry): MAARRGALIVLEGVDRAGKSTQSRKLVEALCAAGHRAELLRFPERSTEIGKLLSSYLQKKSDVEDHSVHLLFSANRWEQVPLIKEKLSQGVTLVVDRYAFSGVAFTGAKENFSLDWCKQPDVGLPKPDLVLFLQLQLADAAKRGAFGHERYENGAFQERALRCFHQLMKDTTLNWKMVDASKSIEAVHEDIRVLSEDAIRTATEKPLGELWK

CCRF-CEM [19] = assay: Activity of 3-phosphoglycerate kinase from crude human CEM cell extract assessed as phosphorylation efficiency relative to D4TDP
CCRF-CEM [20] = assay: Activity of pyruvate kinase from crude human CEM cell extract assessed as conversion of 1 umol of ADP to ATP per min; type: cell-free; how it was run: as §1
[21] = target: T1, Thymidylate kinase (Homo sapiens); assay: Ratio of Kcat to Km of human recombinant TMPK relative to […]
How it was run: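 Substrate ranges were TMP 6.25–100 μM and analog MPs 6.25–250 μM. Reactions were stopped at various times with TCA and neutralized with trioctylamine/trichlorotrifluoroethane. Km and kcat came from Lineweaver-Burk plots. Relative efficiency is kcat/Km with D4TMP as 100%. Mean ± SD of three experiments.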

[22] = target: T1, Thymidylate kinase (Homo sapiens); assay: Activity of TMPK in human CEM cells assessed as level of triphosphate metabolites per 10^6 cells at 2 uM after 12 hrs; type: cell-based; settings: CCRF-CEM
How it was run: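 CEM cells at 10^6/ml in RPMI/10% FBS were exposed to 2 μM radiolabeled nucleoside (75 mCi/mmol) for 12 h. Cells were washed in cold PBS with 20 μM dipyridamole and extracted with 15% TCA on ice for 15 min. Extracts were neutralized with trioctylamine/trichlorotrifluoroethane (45:55). MP, DP and TP were resolved by HPLC, and radioactivity was converted to pmol/10^6 cells. Two independent experiments.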

Activity [5] [nmol/min/mg]	Activity [6] [nmol/min/mg]	Activity (Homo sapiens [7]) [nmol]	Activity (Homo sapiens [13]) [nmol/min/mg]	Activity [14] [nmol]	Activity [17] [nmol]	Compound	Activity (CCRF-CEM [2]) [nmol/min/mg]	Activity (CCRF-CEM [4]) [nmol/min/mg]	Activity (CCRF-CEM [8]) [nmol]	Activity (CCRF-CEM [15]) [nmol]	further results
						Nc1ncnc2c1ncn2[C@@H]1O[C@H](COP(=O)(O)OP(=O)(O)O)[C@@H](O)[C@H]1O	2500	10600			Activity (CCRF-CEM [1]): 2.5 nmol/min/mg; Activity (CCRF-CEM [3]): 3.6 nmol/min/mg
107	131	0.005	14	0.1	0.08	Cc1cn([C@@H]2C[C@H](N=[N+]=[N-])[C@@H](COP(=O)(O)OP(=O)(O)O)O2)c(=O)[nH]c1=O	0.018	0.26	0.007	0.025	Activity (Homo sapiens [9]): 135%; Activity [10]: 7.2%; Activity (CCRF-CEM [11]): 1.7%; Activity (CCRF-CEM [12]): 6.2%; Activity [16]: 7.6%
						Cc1cn([C@H]2C[C@H](N=[N+]=[N-])[C@@H](COP(=O)(O)O)O2)c(=O)[nH]c1=O					Activity [18]: 59%
						Cc1cn([C@H]2C[C@H](O)[C@@H](COP(=O)(O)O)O2)c(=O)[nH]c1=O					Activity [18]: 5600%
1.3e+06	1.4e+06	0.049	137	1000	1000	Cc1cn([C@H]2C[C@H](O)[C@@H](COP(=O)(O)OP(=O)(O)O)O2)c(=O)[nH]c1=O	2700	21	1100	2	Activity (Homo sapiens [9]): 1300%; Activity [10]: 89000%; Activity (CCRF-CEM [19]): 490%; Activity (CCRF-CEM [11]): 260000%; Activity [16]: 83000%
1500	1700	0.0037	10	1.2	1.2	Cc1cn([C@H]2C=C[C@@H](COP(=O)(O)OP(=O)(O)O)O2)c(=O)[nH]c1=O	1.1	4.2	0.42	0.4	Activity (CCRF-CEM [20]): 99 nmol; Activity (CCRF-CEM [3]): 0.35 nmol/min/mg
						C#C[C@@]1(COP(=O)(O)O)C=C[C@H](n2cc(C)c(=O)[nH]c2=O)O1					Activity [21]: 8.8%
						Cc1cn([C@H]2C[C@H](N=[N+]=[N-])[C@@H](CO)O2)c(=O)[nH]c1=O					Activity [22]: 0.27 pmol

Source: ChEMBL document CHEMBL1145492, “Comparison of the phosphorylation of 4'-ethynyl 2',3'-dihydro-3'-deoxythymidine with that of other anti-human immunodeficiency virus thymidine analogs” (Antimicrob Agents Chemother, 2007)
